The record followed here is ChEMBL document CHEMBL1152519, “Synthesis, structural activity-relationships, and biological evaluation of novel amide-based allosteric binding site antagonists in NR1A/NR2B N-methyl-D-aspartate receptors” (Bioorg Med Chem, 2009).

Calls of active or inactive are those of the source. No cut-off for these calls is given here.

The target in series [1] is Glutamate receptor ionotropic, NMDA 1/NMDA 2B (Mus musculus) (UniProt P35438+Q01097). As to the kind of experiment: Antagonist activity at mouse recombinant NR1/NR2B receptor expressed in Xenopus laevis oocytes assessed as inhibition of glutamate/glycine-induced current at 3 uM by two electrode voltage clamp method. The series is classed as functional, cell-based. Conditions: Oocyte.

Series [2] deals with Glutamate NMDA receptor; Grin1/Grin2a (Rattus norvegicus, UniProt P35439+Q00959). The series can be described thus: Antagonist activity at rat recombinant NR1/NR2A receptor expressed in Xenopus laevis oocytes assessed as inhibition of glutamate/glycine-induced current by two electrode voltage clamp method. The series is classed as functional, cell-based, Oocyte. The procedure, abridged: (§1)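 Xenopus oocytes expressing NR1/NR2 (wild type or amino terminal domain deletion mutant) recorded by TEVC at −40 mV, room temperature, pH 7.4–7.6, with EDTA 10 μM. Maximal glutamate/glycine applied alone, then with 5–8 successive compound concentrations. Leak-corrected; responses under 50 nA excluded. IC50 from fitted composite curve. NR1/NR2A oocytes were pre-incubated in 50 μM BAPTA-AM.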

For series [3], the target named is Glutamate NMDA receptor; Grin1/Grin2c (Rattus norvegicus, UniProt P35439+Q00961). The series can be described thus: Antagonist activity at rat recombinant NR1/NR2C receptor expressed in Xenopus laevis oocytes assessed as inhibition of glutamate/glycine-induced current by two electrode voltage clamp method. The series is classed as functional, cell-based, Oocyte. The method in brief: as §1

The target of series [4] is Glutamate receptor ionotropic, kainate 2 (Rattus norvegicus) (UniProt P42260). The series can be described thus: Antagonist activity at rat recombinant GluR6 expressed in Xenopus laevis oocytes assessed as inhibition of concanavalin A/glutamate-induced current at 3 uM by two electrode voltage clamp method. The series is classed as functional, cell-based. Conditions: Oocyte. The procedure, abridged: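 Oocytes expressing homomeric GluR6 (5–10 ng cRNA) pretreated 5 min with 10 μM concanavalin-A. Currents evoked by 100 μM glutamate at −40 mV, with or without 3 μM compound, and given as percent of control. Mean ± SEM of 4–10 oocytes; paired t-test.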
Chain of Glutamate receptor ionotropic, kainate 2 (Rattus norvegicus) (P42260 whole entry): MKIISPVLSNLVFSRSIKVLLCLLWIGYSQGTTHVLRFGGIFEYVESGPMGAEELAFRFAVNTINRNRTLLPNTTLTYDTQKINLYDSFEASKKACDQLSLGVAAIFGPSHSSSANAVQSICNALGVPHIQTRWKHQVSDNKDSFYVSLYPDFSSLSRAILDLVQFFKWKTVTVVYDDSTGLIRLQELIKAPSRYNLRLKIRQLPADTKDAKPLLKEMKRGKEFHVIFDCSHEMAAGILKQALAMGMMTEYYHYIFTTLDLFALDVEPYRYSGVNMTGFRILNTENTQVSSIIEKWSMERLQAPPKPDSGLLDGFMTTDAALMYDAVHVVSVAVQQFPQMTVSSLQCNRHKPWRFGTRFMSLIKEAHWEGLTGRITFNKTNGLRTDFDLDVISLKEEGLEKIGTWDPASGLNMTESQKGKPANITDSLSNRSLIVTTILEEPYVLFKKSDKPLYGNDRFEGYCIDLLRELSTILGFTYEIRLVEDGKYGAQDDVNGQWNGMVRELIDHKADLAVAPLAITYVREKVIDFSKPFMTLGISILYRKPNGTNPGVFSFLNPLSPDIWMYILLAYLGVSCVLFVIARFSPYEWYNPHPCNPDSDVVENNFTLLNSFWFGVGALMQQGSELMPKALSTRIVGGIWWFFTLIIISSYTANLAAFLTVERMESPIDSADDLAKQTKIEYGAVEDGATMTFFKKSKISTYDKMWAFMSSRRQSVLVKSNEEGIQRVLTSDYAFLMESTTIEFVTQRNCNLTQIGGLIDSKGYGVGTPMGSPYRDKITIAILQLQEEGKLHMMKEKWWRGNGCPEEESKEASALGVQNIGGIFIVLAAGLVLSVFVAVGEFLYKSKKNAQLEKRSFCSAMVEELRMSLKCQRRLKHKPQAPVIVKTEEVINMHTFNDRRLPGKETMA

For series [5], the target named is Glutamate receptor 1 (Rattus norvegicus) (UniProt P19490). As to the kind of experiment: Antagonist activity at rat recombinant GluR1 expressed in Xenopus laevis oocytes assessed as inhibition of glutamate-induced current at 3 uM by two electrode voltage clamp method. The series is classed as functional, cell-based. Conditions: Oocyte. The procedure, abridged:
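GluR1 homomers expressed from 5–10 ng cRNA in Xenopus oocytes. Clamped at −40 mV. Currents evoked by 100 μM glutamate with 3 μM compound, expressed as % of control without compound. Mean ± SEM, 4–10 oocytes; paired t-test.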
On the technique in general: Two-electrode voltage clamp holds a large cell at a set potential and records current.

The species named for series [6] is Rattus norvegicus. As to the kind of experiment: Inhibition of voltage-gated potassium channel in Sprague-Dawley rat cortical neuron at 3 uM by whole cell patch clamp technique. (In general: Patch clamp records ionic current or voltage across a cell membrane.)
Series [7] has as its target T1, Glutamate NMDA receptor; Grin1/Grin2b (Rattus norvegicus, UniProt P35439+Q00960). As to the kind of experiment: Antagonist activity at wild type rat NR1/NR2B receptor expressed in Xenopus laevis oocytes assessed as inhibition of glutamate/glycine-induced current by two electrode voltage clamp method. The series is classed as functional, cell-based, Oocyte. The method in brief:
as §1

The test system of series [8] is Oocyte. The series can be described thus: Antagonist activity at rat NR1/NR2B receptor deltaATD mutant expressed in Xenopus laevis oocytes assessed as inhibition of glutamate/glycine-induced current at 0.01 to 100 uM by two electrode voltage clamp method. The series is classed as functional, cell-based. The method in brief:
(§2)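 Oocytes express NR1/NR2B amino-terminal-domain mutants (mouse D101A point mutant; rat ATD deletion). Concentration–effect curves were recorded by two-electrode voltage clamp at −40 mV and 23 °C, with 50 μM glutamate plus 30 μM glycine. Each step is compound plus agonists, expressed relative to agonists alone.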

Series [9] has as its target Glutamate receptor ionotropic, NMDA 2B (Mus musculus, UniProt P35438+Q01097, D101A). The series can be described thus: Antagonist activity at mouse NR1/NR2B receptor D101A mutant expressed in Xenopus laevis oocytes assessed as inhibition of glutamate/glycine-induced current by two electrode voltage clamp method. The series is classed as functional, cell-based, Oocyte. The method in brief:
as §2

Series [10] relates to MDCK. The series can be described thus: Apparent permeability from apical to basolateral side of MDR1-expressing MDCK cells at 5 uM after 2 hrs by LC-MS/MS analysis. The series is classed as ADME, cell-based, Canis lupus familiaris. The note with it: dog. The procedure, abridged: (§3)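 MDR1-MDCK monolayers grown 7–11 days on Transwells. Compound at 5 μM in HBSS pH 7.4 (final DMSO ≤1%) added apically (A–B) or basally (B–A). Incubated 2 h at 37 °C; both compartments quantified by LC–MS/MS against a >4-point calibration. Papp given in ×10−6 cm/s; efflux ratio = B–A/A–B. Duplicates.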

The subject of series [11] is MDCK. The series can be described thus: Apparent permeability from basolateral to apical side of MDR1-expressing MDCK cells at 5 uM after 2 hrs by LC-MS/MS analysis. The note with it: dog. The series is classed as ADME, cell-based, Canis lupus familiaris. The method in brief: as §3
Series [12] concerns the target Glutamate NMDA receptor; Grin1/Grin2a (Rattus norvegicus) (UniProt P35439+Q00959). The series can be described thus: Antagonist activity at rat recombinant NR1/NR2A receptor expressed in Xenopus laevis oocytes assessed as inhibition of glutamate/glycine-induced current at 3 uM by two electrode voltage clamp method relative to control. Conditions: Oocyte. The series is classed as functional, cell-based. The method in brief:
(§4)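 Xenopus oocytes injected with NR1-1a (3–5 ng) plus NR2A, 2B, 2C or 2D cRNA (7–10 ng), kept at 15 °C. Voltage clamp at −40 mV. Responses to 50 μM glutamate + 30 μM glycine with 3 μM compound, as % of response without compound. NR2A oocytes pre-loaded with 50 μM BAPTA-AM. Mean ± SEM, 4–10 oocytes; paired t-test.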

For series [13], the target named is Glutamate NMDA receptor; Grin1/Grin2c (Rattus norvegicus) (UniProt P35439+Q00961). As to the kind of experiment: Antagonist activity at rat recombinant NR1/NR2C receptor expressed in Xenopus laevis oocytes assessed as inhibition of glutamate/glycine-induced current at 3 uM by two electrode voltage clamp method relative to control. The series is classed as functional, cell-based. The note with it: Oocyte. The method in brief: as §4

In series [14] the target is T1, Glutamate NMDA receptor; Grin1/Grin2b. As to the kind of experiment: Antagonist activity at rat recombinant NR1/NR2B receptor expressed in frog oocytes assessed as inhibition of glutamate/glycine-induced current by two electrode voltage clamp method. The series is classed as functional, cell-based, Oocyte. The method in brief: as §1
Series [15] concerns the target Glutamate NMDA receptor; GRIN1/GRIN2B (Homo sapiens, UniProt Q05586+Q13224). As to the kind of experiment: Antagonist activity at human recombinant NR1/NR2B receptor expressed in frog oocytes assessed as inhibition of glutamate/glycine-induced current by two electrode voltage clamp method. The series is classed as functional, cell-based, Oocyte. The procedure, abridged: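 Human NR1/NR2B cRNA injected into Xenopus oocytes. Two-electrode voltage clamp at −40 mV, 23 °C, 2–7 d after injection. Glutamate/glycine (50–100 μM/30 μM) applied, then with 5–8 compound concentrations. Bath contains 10 μM EDTA; leak-corrected.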

For series [16], the target named is Glutamate receptor ionotropic, NMDA 2B (Rattus norvegicus, UniProt Q00960). As to the kind of experiment: Displacement of [3H]ifenprodil form NR2B receptor in Wistar rat cerebral cortex membrane. The series is classed as tissue-based. In general terms: In a radioligand displacement assay an active substance lowers the binding of a labelled ligand.
For series [17], the target named is Glutamate NMDA receptor; Grin1/Grin2b (Rattus norvegicus) (UniProt P35439+Q00960). The series can be described thus: Antagonist activity at rat recombinant NR1/NR2B receptor expressed in Xenopus laevis oocytes assessed as inhibition of glutamate/glycine-induced current at 3 uM by two electrode voltage clamp method. The series is classed as functional, cell-based. The note with it: Oocyte. The method in brief: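 Oocytes (stage V–VI, Xenopus laevis) injected with NR1 and NR2 cRNA, held 1–7 d at 15 °C. TEVC at −40 mV, 23 °C, in 90 NaCl/1 KCl/10 HEPES/0.5 BaCl2 (mM) plus 10 μM EDTA. Current to 50 μM glutamate plus 30 μM glycine with 3 μM compound, given as percent of control; 4–10 oocytes.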

Chain of Glutamate receptor 1 (Rattus norvegicus) (P19490 whole entry): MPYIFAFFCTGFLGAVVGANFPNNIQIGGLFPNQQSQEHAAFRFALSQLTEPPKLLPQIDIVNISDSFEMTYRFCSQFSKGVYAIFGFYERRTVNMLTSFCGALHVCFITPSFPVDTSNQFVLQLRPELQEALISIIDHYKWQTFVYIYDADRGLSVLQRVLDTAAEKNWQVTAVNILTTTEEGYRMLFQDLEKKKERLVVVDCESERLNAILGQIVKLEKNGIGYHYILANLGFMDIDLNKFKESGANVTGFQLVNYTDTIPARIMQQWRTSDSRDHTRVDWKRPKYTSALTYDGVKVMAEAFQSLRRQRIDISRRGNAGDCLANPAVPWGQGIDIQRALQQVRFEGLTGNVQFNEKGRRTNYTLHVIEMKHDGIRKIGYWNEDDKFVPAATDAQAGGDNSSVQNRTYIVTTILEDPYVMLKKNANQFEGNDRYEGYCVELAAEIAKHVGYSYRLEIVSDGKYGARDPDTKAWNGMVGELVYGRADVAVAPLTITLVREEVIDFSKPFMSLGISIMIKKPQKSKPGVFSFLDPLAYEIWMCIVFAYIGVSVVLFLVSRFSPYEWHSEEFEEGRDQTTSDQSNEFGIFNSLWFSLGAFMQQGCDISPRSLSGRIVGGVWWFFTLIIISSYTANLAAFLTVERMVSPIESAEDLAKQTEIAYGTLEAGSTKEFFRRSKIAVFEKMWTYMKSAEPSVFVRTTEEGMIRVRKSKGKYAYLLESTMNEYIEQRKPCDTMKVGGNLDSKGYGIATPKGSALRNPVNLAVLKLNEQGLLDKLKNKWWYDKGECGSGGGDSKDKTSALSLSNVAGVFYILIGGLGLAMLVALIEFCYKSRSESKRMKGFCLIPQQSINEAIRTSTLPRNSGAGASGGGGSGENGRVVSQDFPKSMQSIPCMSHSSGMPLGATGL
Chain of Glutamate NMDA receptor; GRIN1/GRIN2B (Q13224 whole entry, other chains not shown): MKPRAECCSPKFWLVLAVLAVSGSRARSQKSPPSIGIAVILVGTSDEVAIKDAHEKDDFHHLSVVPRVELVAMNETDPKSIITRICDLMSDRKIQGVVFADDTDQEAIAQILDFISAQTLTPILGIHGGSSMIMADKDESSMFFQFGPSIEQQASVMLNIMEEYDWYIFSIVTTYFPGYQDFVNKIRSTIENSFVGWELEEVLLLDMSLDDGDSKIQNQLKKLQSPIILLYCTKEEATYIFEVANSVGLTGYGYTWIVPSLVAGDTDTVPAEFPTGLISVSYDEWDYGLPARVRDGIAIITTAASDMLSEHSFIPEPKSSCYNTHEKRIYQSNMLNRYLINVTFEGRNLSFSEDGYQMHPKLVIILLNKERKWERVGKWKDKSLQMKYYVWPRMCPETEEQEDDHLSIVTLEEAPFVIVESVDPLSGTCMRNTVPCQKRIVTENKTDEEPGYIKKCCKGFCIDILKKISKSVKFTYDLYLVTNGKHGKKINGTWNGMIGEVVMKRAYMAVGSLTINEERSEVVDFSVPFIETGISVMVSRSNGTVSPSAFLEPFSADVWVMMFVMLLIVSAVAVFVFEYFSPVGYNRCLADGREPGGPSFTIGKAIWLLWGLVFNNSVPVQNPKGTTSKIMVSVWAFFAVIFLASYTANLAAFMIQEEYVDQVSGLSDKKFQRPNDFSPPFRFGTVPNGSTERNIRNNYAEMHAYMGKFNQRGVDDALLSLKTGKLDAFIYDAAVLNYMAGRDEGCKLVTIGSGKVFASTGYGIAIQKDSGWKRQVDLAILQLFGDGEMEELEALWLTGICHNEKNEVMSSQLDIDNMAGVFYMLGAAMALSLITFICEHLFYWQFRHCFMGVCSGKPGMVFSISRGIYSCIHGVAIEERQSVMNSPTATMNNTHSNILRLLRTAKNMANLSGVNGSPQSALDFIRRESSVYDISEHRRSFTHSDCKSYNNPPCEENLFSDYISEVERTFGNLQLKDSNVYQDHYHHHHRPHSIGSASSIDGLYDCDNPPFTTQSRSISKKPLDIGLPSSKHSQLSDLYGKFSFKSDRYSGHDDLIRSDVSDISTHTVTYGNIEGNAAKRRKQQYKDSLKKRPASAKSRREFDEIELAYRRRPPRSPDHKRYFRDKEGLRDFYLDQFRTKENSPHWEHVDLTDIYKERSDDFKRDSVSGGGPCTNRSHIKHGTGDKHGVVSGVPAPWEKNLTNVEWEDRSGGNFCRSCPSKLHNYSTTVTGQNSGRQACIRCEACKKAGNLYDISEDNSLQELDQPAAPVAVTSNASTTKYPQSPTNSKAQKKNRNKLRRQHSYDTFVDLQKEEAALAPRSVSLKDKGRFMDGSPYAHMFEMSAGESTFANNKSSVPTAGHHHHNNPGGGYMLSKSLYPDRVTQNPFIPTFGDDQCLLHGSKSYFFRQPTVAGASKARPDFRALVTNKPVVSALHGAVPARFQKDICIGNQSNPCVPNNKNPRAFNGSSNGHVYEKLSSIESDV
Chain of Glutamate receptor ionotropic, NMDA 2B (Mus musculus, UniProt P35438+Q01097, D101A) (Q01097 whole entry D101A, one chain of several): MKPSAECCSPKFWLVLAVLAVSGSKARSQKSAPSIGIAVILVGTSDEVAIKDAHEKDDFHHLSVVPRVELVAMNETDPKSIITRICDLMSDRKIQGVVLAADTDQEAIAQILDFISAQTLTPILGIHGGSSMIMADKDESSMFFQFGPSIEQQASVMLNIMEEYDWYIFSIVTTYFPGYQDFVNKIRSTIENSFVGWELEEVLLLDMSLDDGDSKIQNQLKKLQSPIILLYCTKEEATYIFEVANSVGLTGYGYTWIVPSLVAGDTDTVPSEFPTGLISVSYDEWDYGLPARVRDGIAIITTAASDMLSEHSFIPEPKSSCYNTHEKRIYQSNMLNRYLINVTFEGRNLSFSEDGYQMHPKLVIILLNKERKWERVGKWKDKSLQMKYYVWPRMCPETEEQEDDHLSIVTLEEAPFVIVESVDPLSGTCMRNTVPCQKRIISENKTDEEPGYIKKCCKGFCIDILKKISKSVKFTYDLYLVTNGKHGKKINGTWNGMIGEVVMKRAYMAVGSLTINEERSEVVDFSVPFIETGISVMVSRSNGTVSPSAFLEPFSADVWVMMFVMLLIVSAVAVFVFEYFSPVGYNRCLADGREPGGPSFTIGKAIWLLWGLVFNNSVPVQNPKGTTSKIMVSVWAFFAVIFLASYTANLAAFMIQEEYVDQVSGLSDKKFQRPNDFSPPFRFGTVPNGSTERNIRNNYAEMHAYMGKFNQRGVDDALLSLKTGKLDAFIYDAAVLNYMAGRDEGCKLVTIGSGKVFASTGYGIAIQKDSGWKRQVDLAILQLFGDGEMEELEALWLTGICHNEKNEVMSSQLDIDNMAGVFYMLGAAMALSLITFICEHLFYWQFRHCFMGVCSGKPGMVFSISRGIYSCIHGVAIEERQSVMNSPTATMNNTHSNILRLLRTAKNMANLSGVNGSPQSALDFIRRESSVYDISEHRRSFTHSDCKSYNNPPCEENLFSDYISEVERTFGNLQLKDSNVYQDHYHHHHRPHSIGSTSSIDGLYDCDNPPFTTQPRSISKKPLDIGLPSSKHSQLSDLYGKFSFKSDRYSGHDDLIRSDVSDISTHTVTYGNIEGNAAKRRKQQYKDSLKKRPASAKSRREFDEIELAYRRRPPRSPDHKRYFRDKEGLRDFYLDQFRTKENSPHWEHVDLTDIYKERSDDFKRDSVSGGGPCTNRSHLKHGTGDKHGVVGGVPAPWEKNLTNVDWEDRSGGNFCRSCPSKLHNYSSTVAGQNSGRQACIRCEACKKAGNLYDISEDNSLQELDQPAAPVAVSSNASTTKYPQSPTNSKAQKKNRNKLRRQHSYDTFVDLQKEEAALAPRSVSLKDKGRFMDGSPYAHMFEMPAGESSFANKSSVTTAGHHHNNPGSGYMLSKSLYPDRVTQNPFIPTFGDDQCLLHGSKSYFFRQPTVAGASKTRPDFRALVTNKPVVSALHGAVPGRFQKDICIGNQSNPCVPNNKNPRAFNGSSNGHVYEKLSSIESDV

Turning to `CS(=O)(=O)Nc1ccc(OCC(=O)NCCNc2ccc(Cl)c(Cl)c2)cc1`, the inhibition was determined as 78% in series [1] and 88% in series [17]. In addition, the IC50 in series [2] is 82000 nM; in series [3], 58000 nM; in series [7], 57 nM; in [9], 52000 nM; in series [14], 57 nM; in [15], 54 nM. The inhibition result in series [4], in [5], in series [6] and in series [8] was “inactive” throughout. The Papp in series [10] worked out at 1.8 ×10⁻⁶ cm/s; in [11], 63.2 ×10⁻⁶ cm/s. Besides, the % response in series [12] was 92%; in series [13] it was 98%. The compound also registered a Ki in [16] of 119 nM.

In general, inhibition refers to the relative decrease from the control value, in per cent. Usually IC50 stands for the concentration needed to halve the response being measured. One may read the Papp as the rate of passage across a membrane or cell layer, normalised by area and donor concentration. In general, Ki refers to the equilibrium dissociation constant of an inhibitor or competing ligand from its target. High values mean weaker binding, low ones tighter binding.
